Source: ChEMBL document CHEMBL1123378, “Cardiotonic agents. 1. Synthesis and structure-activity relationships in a new class of 3-, 4-, and 5-pyridyl-2(1H)-quinolone derivatives” (1986)

Legend:
Cavia porcellus [1] = species on record: Cavia porcellus; assay: Positive inotropic activity in isolated left guinea pig atria.; format: functional; conditions: read-out: ED50 (the source's name)
In short: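 Isolated guinea pig left atria were paced electrically with square-wave pulses (2.5 Hz, 5 ms, voltage 50% above threshold) and stretched to 0.5 g resting tension. The bath was Krebs–Henseleit at 32 °C, gassed with 95% O2/5% CO2. An isoprenaline dose–response curve was run first to test each preparation. The ED50 (mol/L, dose giving 50% of maximum effect) was derived by the Ariens–Van Rossum method.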

Cavia porcellus [2] = species on record: Cavia porcellus; assay: Maximum response compared to maximum response to isoprenaline.; format: functional
In short: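 Electrically paced isolated guinea pig left atria (2.5 Hz, 5 ms pulses, 50% above threshold) were held in Krebs–Henseleit at 32 °C under 95% O2/5% CO2 and 0.5 g resting tension. Intrinsic activity is the compound's maximal inotropic response divided by the isoprenaline maximum, with isoprenaline set to 1. The number of experiments is given per value.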

Structure (SMILES) | EC50 (Cavia porcellus [1]) [µM] | Intrinsic activity (Cavia porcellus [2])
CCO/C=C\C(=O)Nc1cccc(-c2cccnc2)c1 | – | 0.42
Cl.Nc1cc2ccccc2nc1O | > 77 | 0.2
Cl.Oc1cc(-c2ccncc2)c2cccc(O)c2n1 | 22 | 0.55
CCO/C=C\C(=O)Nc1cccc(-c2ccccn2)c1 | – | 0.33
Cl.Oc1ccc2c(-c3ccncc3)ccc(O)c2n1 | 20 | 0.24
CC(C)NCC(O)c1ccc(O)c(O)c1 (centres undefined) [ISOPROTERENOL] | – | 1
CCO/C=C\C(=O)Nc1cc(-c2cccnc2)ccc1Cl | – | 0.28
Cc1[nH]c(=O)c(C#N)cc1-c1ccncc1 [MILRINONE] | 14 | 0.67
CCO/C=C\C(=O)Nc1cc(-c2cccnc2)ccc1OC | – | 0.54
COc1ccc(-c2ccccn2)c2c1NC(=O)CC2 | 22 | 0.44
COc1ccc(N)c2ccc(O)nc12.Cl | 235 | 0.23

The next lines start with results.

EC50 (Cavia porcellus [1]) [µM] | Structure (SMILES) | Intrinsic activity (Cavia porcellus [2])
31 | COc1ccc(-c2ccncc2)c2c1NC(=O)CC2 | 0.75
12 | COc1cc([S+](C)[O-])ccc1-c1nc2cccnc2[nH]1 (centres undefined) [SULMAZOLE] | 0.85
8.3 | COc1ccc(-c2cccnc2)cc1NC(=O)CC(C)=O | 0.51
1.3 | Oc1ccc2c(-c3cccnc3)cccc2n1 | 0.83
5.75 | COc1ccc(-c2cccnc2)c2ccc(O)nc12.Cl | 0.79
6.75 | Br.Oc1ccc2c(-c3cccnc3)ccc(O)c2n1 | 0.62
300 | Oc1nc2ccccc2cc1-c1cccnc1 | 0.08
35 | COc1ccc(-c2ccncc2)c2ccc(O)nc12.Cl | 0.75
34.5 | COc1ccc(-c2ccccn2)c2ccc(O)nc12 | 0.62
12 | COc1ccc(-c2cccnc2)c2c1NC(=O)CC2 | 0.56
38 | COc1cccc2c(-c3ccncc3)cc(O)nc12.Cl | 0.45
